Experimental data as given in ChEMBL document CHEMBL4706730, “A Set of Highly Sensitive Sirtuin Fluorescence Probes for Screening Small-Molecular Sirtuin Defatty-Acylase Inhibitors” (ACS Med Chem Lett, 2021).
Calls of active or inactive are those of the source. The calls are words filed in the database; no cut-off is given here. Numbered stars: 1 amine (or outer) side, 2 acyl side, 3 side chain; on linkers, the order of the positions; unused ones are H or OH. Square brackets hold non-standard residues; d marks the D form. Peptide text beside a SMILES is read from it. * marks the point of attachment. Lys(thiomyristoyl) = CCCCCCCCCCCCCC(=S)NCCCC[C@H](N)C(=O)O; X1 = O=C(O)c1cc(NC(=S)*)ccc1-c1c2ccc(=O)cc-2oc2cc(O)ccc12; X2 = CN(CCC(=O)*)c1ccc(/N=N/c2ccc([N+](=O)[O-])cc2)cc1; Achc(trans-4) = O=C([C@H]1CC[C@H](N[*:1])CC1)[*:2]; X5 = O=C(Cc1ccc(/N=N/c2ccc(O)cc2)cc1)*

Key:
[1] = target: T1, NAD-dependent protein deacetylase sirtuin-2 (Homo sapiens) (UniProt Q8IXJ6); assay: (§1) Inhibition of 5-(3-((1r,4r)-4-((5S,8S,11S,14S,17S,20S,29S)-11-((1H-imidazol-4-yl)methyl)-1,33-diamino-5-carbamoyl-17-(4-(4-(4-((4-(dimethylamino)phenyl)diazenyl)phenyl)butanamido)butyl)-8,14-bis(3-guanidinopropyl)-20-methyl-7,10,13,16,19,22,25,28-octaoxo-6,9,12,15,18,21,24,27-octaazatritriacontan-29-ylcarbamoyl)cyclohexyl)thioureido)-2-(6-hydroxy-3-oxo-3H-xanthen-9-yl)benzoic acid binding to SIRT2 (unknown origin) at 10 uM measured after 2 hrs in presence of NAD+ by fluorometric method relative to control
T1 sequence (whole entry): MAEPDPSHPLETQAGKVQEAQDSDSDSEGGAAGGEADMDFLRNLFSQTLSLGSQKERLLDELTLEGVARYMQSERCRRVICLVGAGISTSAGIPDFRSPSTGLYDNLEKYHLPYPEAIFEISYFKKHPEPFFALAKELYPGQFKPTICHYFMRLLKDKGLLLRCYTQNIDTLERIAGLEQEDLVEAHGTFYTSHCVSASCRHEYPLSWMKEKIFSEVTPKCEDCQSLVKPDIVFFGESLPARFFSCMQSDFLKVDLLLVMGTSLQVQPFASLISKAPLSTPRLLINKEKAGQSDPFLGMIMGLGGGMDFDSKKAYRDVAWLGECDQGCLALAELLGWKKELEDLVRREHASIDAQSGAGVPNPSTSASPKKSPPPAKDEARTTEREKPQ
How it was run: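 In the primary library screen, 384-well plates held SIRT2 with the Dabcyl-BH/H4K16 one-step FRET probe. Each compound was tested at 10 μM with 0.5% DMSO, and inhibition was taken from the fluorescence signal.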

[2] = target: T2, NAD-dependent protein deacetylase sirtuin-2 (Homo sapiens, UniProt Q8IXJ6); assay: as §1, with “origin)” for “origin) at 10 uM”, “method” for “method relative to control”
T2 sequence (Q8IXJ6 whole entry): T1 sequence (whole entry)
How it was run: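 The second screen used the same SIRT2 one-step FRET probe conditions, validated at 2.92 nM SIRT2. Compounds were tested over a range of concentrations to check dose-dependency, and the IC50 was derived from the dose–response curve.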

[3] = target: NAD-dependent protein deacylase sirtuin-6 (Homo sapiens) (UniProt Q8N6T7); assay: Inhibition of 5-[[(1r,4r)-4-[[(1S)-4-amino-1-[[(1S,2R)-1-[[(1S)-2-[[(1S)-1-[[(1S)-1-[[(1S)-2-[[(1S,2R)-1-[[2-(carboxymethylamino)-2-oxoethyl]carbamoyl]-2-hydroxypropyl]amino]-1-(hydroxymethyl)-2-oxoethyl]carbamoyl]-5-[3-[N-methyl-4-[(4-nitrophenyl)azo]anilino]propanoylamino]pentyl]carbamoyl]-4-guanidinobutyl]amino]-1-methyl-2-oxoethyl]carbamoyl]-2-hydroxypropyl]carbamoyl]-4-oxobutyl]carbamoyl]cycl …
Target sequence in this assay (Q8N6T7 whole entry, looked up): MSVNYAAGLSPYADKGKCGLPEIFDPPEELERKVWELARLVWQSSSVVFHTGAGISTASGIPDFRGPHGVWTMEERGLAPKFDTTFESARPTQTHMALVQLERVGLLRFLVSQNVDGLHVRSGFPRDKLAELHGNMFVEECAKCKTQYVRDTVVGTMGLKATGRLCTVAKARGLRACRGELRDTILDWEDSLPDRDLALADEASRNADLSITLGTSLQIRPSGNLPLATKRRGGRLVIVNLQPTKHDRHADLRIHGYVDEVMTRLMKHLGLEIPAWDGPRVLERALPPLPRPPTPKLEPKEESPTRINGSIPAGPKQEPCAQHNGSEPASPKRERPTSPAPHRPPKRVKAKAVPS

[4] = target: T3, NAD-dependent protein deacetylase sirtuin-1 (Homo sapiens) (UniProt Q96EB6); assay: Binding affinity to SIRT1 (unknown origin) assessed as increase in fluorescence intensity at 2.5 uM measured at 5 mins interval for 1 hr in presence of NAD+ by fluorometric method relative to control
T3 sequence (whole entry): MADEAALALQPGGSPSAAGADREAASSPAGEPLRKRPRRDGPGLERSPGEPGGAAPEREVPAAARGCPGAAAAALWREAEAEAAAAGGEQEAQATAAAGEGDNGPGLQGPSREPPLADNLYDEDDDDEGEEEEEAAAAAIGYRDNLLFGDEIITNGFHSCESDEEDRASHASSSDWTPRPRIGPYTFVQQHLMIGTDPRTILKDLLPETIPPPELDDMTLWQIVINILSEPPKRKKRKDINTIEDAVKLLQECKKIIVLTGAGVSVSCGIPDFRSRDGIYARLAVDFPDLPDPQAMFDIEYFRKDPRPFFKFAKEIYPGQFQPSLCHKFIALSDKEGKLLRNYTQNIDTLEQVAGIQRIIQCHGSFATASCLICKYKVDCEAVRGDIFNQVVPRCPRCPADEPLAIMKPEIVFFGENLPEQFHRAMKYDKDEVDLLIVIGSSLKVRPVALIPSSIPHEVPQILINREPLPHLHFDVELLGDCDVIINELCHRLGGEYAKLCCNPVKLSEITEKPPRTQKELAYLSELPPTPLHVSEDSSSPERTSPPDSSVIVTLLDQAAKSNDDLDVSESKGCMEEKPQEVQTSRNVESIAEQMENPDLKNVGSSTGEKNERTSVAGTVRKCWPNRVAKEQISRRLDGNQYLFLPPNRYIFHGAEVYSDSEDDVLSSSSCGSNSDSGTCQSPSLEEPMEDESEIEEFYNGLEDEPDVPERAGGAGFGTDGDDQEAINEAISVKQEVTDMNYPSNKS
How it was run: (§2)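 Each FITC/quencher FRET peptide probe was incubated with recombinant SIRT1–7 in 96-well half-area plates at 37 °C for 1 h. The fluorescence increase is reported as a fold change, SIRT(+) signal over SIRT(−) signal, after 1 h.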

[5] = target: NAD-dependent protein deacylase sirtuin-5, mitochondrial (Homo sapiens) (UniProt Q9NXA8); assay: Binding affinity to SIRT5 (unknown origin) assessed as increase in fluorescence intensity at 2.5 uM measured at 5 mins interval for 1 hr in presence of NAD+ by fluorometric method relative to control; how it was run: as §2
[6] = target: T1, NAD-dependent protein deacetylase sirtuin-2 (Homo sapiens); assay: Binding affinity to SIRT2 (unknown origin) assessed as increase in fluorescence intensity at 2.5 uM measured at 5 mins interval for 1 hr in presence of NAD+ by fluorometric method relative to control; how it was run: as §2
[7] = target: T4, NAD-dependent protein deacetylase sirtuin-7 (Homo sapiens) (UniProt Q9NRC8); assay: Binding affinity to SIRT7 (unknown origin) assessed as increase in fluorescence intensity at 2.5 uM measured at 5 mins interval for 1 hr in presence of NAD+ by fluorometric method relative to control; how it was run: as §2
T4 sequence (whole entry): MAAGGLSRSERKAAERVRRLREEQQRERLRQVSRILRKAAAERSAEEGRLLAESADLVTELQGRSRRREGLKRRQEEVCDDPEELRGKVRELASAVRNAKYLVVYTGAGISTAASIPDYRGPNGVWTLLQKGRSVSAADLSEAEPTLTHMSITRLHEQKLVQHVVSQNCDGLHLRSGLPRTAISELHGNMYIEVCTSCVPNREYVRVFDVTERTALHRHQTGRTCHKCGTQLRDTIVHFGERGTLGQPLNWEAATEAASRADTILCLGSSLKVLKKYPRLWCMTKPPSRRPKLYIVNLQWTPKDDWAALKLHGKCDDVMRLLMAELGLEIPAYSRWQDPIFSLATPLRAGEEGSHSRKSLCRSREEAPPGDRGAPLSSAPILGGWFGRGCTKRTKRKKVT

[8] = target: T5, NAD-dependent protein deacetylase sirtuin-3, mitochondrial (Homo sapiens) (UniProt Q9NTG7); assay: Binding affinity to SIRT3 (unknown origin) assessed as increase in fluorescence intensity at 2.5 uM measured at 5 mins interval for 1 hr in presence of NAD+ by fluorometric method relative to control; how it was run: as §2
T5 sequence (whole entry): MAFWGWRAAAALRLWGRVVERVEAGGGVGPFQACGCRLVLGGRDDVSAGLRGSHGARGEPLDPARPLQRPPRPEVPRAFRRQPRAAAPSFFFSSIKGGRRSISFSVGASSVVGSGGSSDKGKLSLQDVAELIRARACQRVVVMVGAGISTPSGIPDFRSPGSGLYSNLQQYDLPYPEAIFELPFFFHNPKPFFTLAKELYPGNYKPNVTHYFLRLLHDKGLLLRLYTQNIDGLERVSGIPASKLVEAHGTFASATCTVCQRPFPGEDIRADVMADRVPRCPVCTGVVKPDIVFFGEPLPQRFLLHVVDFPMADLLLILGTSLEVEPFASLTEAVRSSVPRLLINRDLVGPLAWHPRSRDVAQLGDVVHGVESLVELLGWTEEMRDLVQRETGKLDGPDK

[9] = target: NAD-dependent protein deacylase sirtuin-6 (Homo sapiens) (UniProt Q8N6T7); assay: Binding affinity to SIRT6 (unknown origin) assessed as increase in fluorescence intensity at 2.5 uM measured at 5 mins interval for 1 hr in presence of NAD+ by fluorometric method relative to control; how it was run: as §2
Target sequence in this assay (Q8N6T7 whole entry): as the sequence (Q8N6T7 whole entry, looked up) above

[10] = target: T6, NAD-dependent protein lipoamidase sirtuin-4, mitochondrial (Homo sapiens) (UniProt Q9Y6E7); assay: Binding affinity to SIRT4 (unknown origin) assessed as increase in fluorescence intensity at 2.5 uM measured at 5 mins interval for 1 hr in presence of NAD+ by fluorometric method relative to control; how it was run: as §2
T6 sequence (whole entry): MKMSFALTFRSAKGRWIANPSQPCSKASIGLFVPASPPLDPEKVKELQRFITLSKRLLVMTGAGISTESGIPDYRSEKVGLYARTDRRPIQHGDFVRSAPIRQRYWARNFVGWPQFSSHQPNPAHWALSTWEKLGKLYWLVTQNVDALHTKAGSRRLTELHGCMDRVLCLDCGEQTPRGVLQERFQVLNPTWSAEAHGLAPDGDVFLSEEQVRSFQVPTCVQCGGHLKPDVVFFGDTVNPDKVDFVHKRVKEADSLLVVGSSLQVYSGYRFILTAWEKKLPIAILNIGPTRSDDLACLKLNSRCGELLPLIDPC

[11] = target: T1, NAD-dependent protein deacetylase sirtuin-2 (Homo sapiens); assay: Binding affinity to SIRT2 (unknown origin) assessed as increase in fluorescence intensity at 2.92 to 8.75 nM measured at 5 mins interval for 4 hrs in presence of NAD+ by fluorometric method; settings: dose 2.92-8.75 nM
[12] = target: T1, NAD-dependent protein deacetylase sirtuin-2 (Homo sapiens); assay: Binding affinity to SIRT2 (unknown origin) assessed as increase in fluorescence intensity measured at 5 mins interval for 1 hr in presence of NAD+ by fluorometric method

NAD-dependent protein deacylase sirtuin-5, mitochondrial (Homo sapiens), sequence (Q9NXA8 37-310 limits assumed): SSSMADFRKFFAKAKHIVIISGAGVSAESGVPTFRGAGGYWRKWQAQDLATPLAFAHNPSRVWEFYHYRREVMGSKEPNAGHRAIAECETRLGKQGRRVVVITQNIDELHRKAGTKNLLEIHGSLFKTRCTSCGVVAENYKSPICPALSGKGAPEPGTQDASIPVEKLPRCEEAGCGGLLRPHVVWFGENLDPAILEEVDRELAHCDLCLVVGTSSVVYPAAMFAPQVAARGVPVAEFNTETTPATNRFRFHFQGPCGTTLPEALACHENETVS

fold change (FC) [4]	fold change (FC) [5]	fold change (FC) [6]	fold change (FC) [7]	fold change (FC) [9]	fold change (FC) [10]	Structure (SMILES)	further results
–	–	–	–	–	–	C=C(C)Cn1c(NCCO)nc2c1c(=O)[nH]c(=O)n2C	inhibition [1]: > 35%
–	–	–	–	–	–	CC[C@H](C)[C@H](NC(=O)[C@H](CCCNC(=N)N)NC(C)=O)C(=O)N[C@@H](CCCCNC(=O)Cc1ccc(/N=N/c2ccc(O)cc2)cc1)C(=O)N[C@@H](CCCNC(=N)N)C(=O)N[C@@H](Cc1ccc(O)cc1)C(N)=O (Ac-RIK(X5)RY-NH2)	IC50 [2]: 7 nM
–	–	–	–	–	–	CCCCCCCCCCCCCC(=S)NCCCC[C@H](NC(=O)[C@@H](NC(=O)[C@H](CCCNC(=N)N)NC(C)=O)[C@@H](C)CC)C(=O)N[C@@H](CCCNC(=N)N)C(=O)N[C@@H](Cc1ccc(O)cc1)C(N)=O (Ac-RI[Lys(thiomyristoyl)]RY-NH2)	IC50 [3]: 100 nM
8.86	1.05	5.64	0.99	3.36	1.2	CN(CCC(=O)NCCCC[C@H](NC(=O)[C@H](Cc1ccccc1)NC(=O)[C@H](CO)NC(=O)[C@H](CCCCN)NC(=O)[C@H](CCCCN)NC(=O)[C@H]1CC[C@H](NC(=S)Nc2ccc(-c3c4ccc(=O)cc-4oc4cc(O)ccc34)c(C(=O)O)c2)CC1)C(=O)N[C@@H](CCC(=O)O)C(=O)N[C@@H](CCCNC(=N)N)C(=O)N[C@@H](CO)C(=O)N[C@@H](CO)C(N)=O)c1ccc(/N=N/c2ccc([N+](=O)[O-])cc2)cc1 (X1-[Achc(trans-4)]KKSFK(X2)ERSS-NH2)	fold change (FC) [8]: 26.2
5.85	1.15	6.97	1.05	1.19	1.25	CC[C@H](C)[C@H](NC(=O)[C@H](CCCNC(=N)N)NC(=O)[C@H](Cc1ccc(O)cc1)NC(=O)[C@H](CC(=O)O)NC(=O)[C@H]1CC[C@H](NC(=S)Nc2ccc(-c3c4ccc(=O)cc-4oc4cc(O)ccc34)c(C(=O)O)c2)CC1)C(=O)N[C@@H](CCCCNC(=O)CCN(C)c1ccc(/N=N/c2ccc([N+](=O)[O-])cc2)cc1)C(=O)N[C@@H](CCCNC(=N)N)C(=O)N[C@@H](Cc1ccc(O)cc1)C(=O)N[C@@H](Cc1c[nH]cn1)C(=O)N[C@H](C(N)=O)[C@@H](C)O (X1-[Achc(trans-4)]DYRIK(X2)RYHT-NH2)	fold change (FC) [8]: 26.7
–	–	–	–	–	–	O=C1CCCCC1C1(O)C(=O)Nc2ccccc21 (stereo unspecified)	inhibition [1]: > 35%
14.2	1.06	12	1	2.21	1.11	C[C@H](NC(=O)CNC(=O)CNC(=O)[C@H](CCCCN)NC(=O)[C@H]1CC[C@H](NC(=S)Nc2ccc(-c3c4ccc(=O)cc-4oc4cc(O)ccc34)c(C(=O)O)c2)CC1)C(=O)N[C@@H](CCCCNC(=O)CCCc1ccc(/N=N/c2ccc(N(C)C)cc2)cc1)C(=O)N[C@@H](CCCNC(=N)N)C(=O)N[C@@H](Cc1c[nH]cn1)C(=O)N[C@@H](CCCNC(=N)N)C(=O)N[C@@H](CCCCN)C(N)=O	Activity [11]: Active; Activity [12]: Dose-dependent effect
